These results are taken from ChEMBL document CHEMBL1240447, “Synthesis and bioactivity of sphingosine kinase inhibitors and their novel aspirinyl conjugated analogs” (Eur J Med Chem, 2010).

Active and inactive are the calls of the source. No cut-off for these calls is given here.

One series has as its system NCI-H226. The experiment in a line: Cytotoxicity against human NCI-H226 cells after 72 hrs by SRB assay. Format: functional, cell-based. The note with it: NCI-H226, 72 h. (The SRB assay estimates cell density from bound dye.)
A further series deals with A549. The series can be described thus: Cytotoxicity against human A549 cells after 72 hrs by SRB assay. The class given is functional, cell-based. As to conditions: A549, 72 h.
The subject of series [1] is Serum. The series can be described thus: Metabolic stability of the compound in fetal bovine serum assessed as conversion of SKI-1 after 16 hrs by HPLC analysis. The note with it: cattle. Format: ADME, cell-free, Bos taurus. The method in brief: (§1)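 Compound in DMSO, 1 mg/mL, added to 5 mL DMEM with 10% FBS (no cells) and shaken at 37 °C; samples at 0, 2, 16 and 72 h filtered and run on C18 HPLC; conjugate remaining and released parent SKI expressed as percentages of peak areas per time point.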

In the next series the test system is MEF. The experiment in a line: Cytotoxicity against MEF after 72 hrs by SRB assay. Format: cell-based. As to conditions: Mus musculus.
A short description of series [2]: Cytotoxicity against human MCF10A cells after 72 hrs by SRB assay. Format: cell-based. The note with it: MCF-10A.
Series [3] in a line: Chemical stability of the compound assessed as compound remaining after 72 hrs by HPLC analysis. Format: physicochemical. A digest of the protocol: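 Compound in DMSO, 1 mg/mL, added to 5 mL serum-free DMEM (no cells) and shaken at 37 °C; samples taken at 0, 2, 16 and 72 h, filtered and analyzed by C18 HPLC; percentages of parent and conjugate peak areas calculated per time point.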

Series [4] is described as follows: Half life in C3H-HEJ mouse serum at 60 mg/kg, ip up to 16 hrs by HPLC analysis. The class given is ADME, organism-based. Details: dose 60 mg/kg, route intraperitoneal.
A short description of series [5]: Cytotoxicity against human U87MG cells after 72 hrs by SRB assay. As to conditions: U-87 MG. The class given is functional, cell-based, U-87MG ATCC.
The next series concerns NCI-H460. The experiment in a line: Cytotoxicity against human H460 cells after 72 hrs by SRB assay. Format: functional, cell-based. The note with it: NCI-H460, 72 h.
Series [6] can be described thus: Cytotoxicity against human H441 cells after 72 hrs by SRB assay. As to conditions: NCI-H441, 72 h. The class given is functional, cell-based.
Series [7] has as its target Sphingosine kinase 1 (Homo sapiens) (UniProt Q9NYA1). The series can be described thus: Inhibition of Sphingosine kinase 1 in human HeLa cells at >=5 uM pre-incubated for 24 hrs. The class given is cell-based. The method in brief: (§2)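 HeLa cells preincubated 24 h with compound or DMSO; cytosol (100,000g supernatant) at 10 µg protein incubated with 50 µM D-erythro-sphingosine, 200 µM ATP plus [γ-32P]ATP in pH 7.4 Tris buffer, 30 min, 37 °C; S1P resolved by TLC and quantified by scintillation counting; triplicate.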

The subject of another series is MIA PaCa-2. The experiment in a line: Cytotoxicity against human MIAPaCa2 cells after 72 hrs by SRB assay. As to conditions: MIA PaCa-2, 72 h. The class given is functional, cell-based.
Another series has as its system MDA-MB-231. The series can be described thus: Cytotoxicity against human MDA-MB-231 cells after 72 hrs by SRB assay. Format: functional, cell-based. As to conditions: MDA-MB-231, 72 h.
In series [8] the target is Sphingosine kinase 1 (Homo sapiens) (UniProt Q9NYA1). The series can be described thus: Inhibition of Sphingosine kinase 1 in human HeLa cells at 1.25 uM pre-incubated for 24 hrs. Format: cell-based. The method in brief: as §2
Another series has as its system HeLa. The experiment in a line: Cytotoxicity against human HeLa cells after 72 hrs by SRB assay. The class given is functional, cell-based.
Series [9] deals with Serum. The experiment in a line: Metabolic stability of the compound in fetal bovine serum assessed as conversion of SKI-2 after 16 hrs by HPLC analysis. The class given is ADME, cell-free, Bos taurus. The note with it: cattle. A digest of the protocol:
as §1

Series [10] has as its system Serum. The experiment in a line: Metabolic stability of the compound in fetal bovine serum assessed as conversion of SKI-2 after 72 hrs by HPLC analysis. The note with it: cattle. The class given is ADME, cell-free, Bos taurus. The method in brief: as §1
Series [11] is described as follows: Metabolic stability of the compound in fetal bovine serum assessed as compound remaining after 72 hrs by HPLC analysis. Format: ADME, cell-free, Bos taurus. As to conditions: cattle, read-out: Stability. The method in brief: as §1
Series [12] has as its system Serum. The experiment in a line: Metabolic stability of the compound in fetal bovine serum assessed as conversion of SKI-2 after 2 hrs by HPLC analysis. The class given is ADME, cell-free, Bos taurus. The note with it: cattle. The method in brief: as §1

Chain of Sphingosine kinase 1 (Homo sapiens) (Q9NYA1 whole entry): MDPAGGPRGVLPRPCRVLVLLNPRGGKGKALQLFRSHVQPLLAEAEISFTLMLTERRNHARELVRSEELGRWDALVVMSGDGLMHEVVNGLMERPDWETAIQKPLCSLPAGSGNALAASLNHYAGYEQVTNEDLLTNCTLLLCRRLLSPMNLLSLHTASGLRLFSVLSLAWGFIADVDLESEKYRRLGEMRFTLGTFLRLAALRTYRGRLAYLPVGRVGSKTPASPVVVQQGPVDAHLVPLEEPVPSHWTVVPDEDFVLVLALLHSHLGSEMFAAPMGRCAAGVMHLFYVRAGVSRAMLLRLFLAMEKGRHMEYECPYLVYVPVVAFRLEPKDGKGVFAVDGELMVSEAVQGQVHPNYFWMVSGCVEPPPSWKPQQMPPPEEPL

`CC(=O)Oc1ccccc1C(=O)Oc1ccc2ccccc2c1/C=N/NC(=O)c1cc(-c2ccc3ccccc3c2)n[nH]1`: the IC50 with NCI-H226 is 1.7 µM; with A549 it was 0.9 µM; in the series with MEF, 5.5 µM; in series [2], 2.6 µM; in [5] it was 1.5 µM; in the series on NCI-H460 it was 1.2 µM. Moreover, the half-maximal inhibitory concentration (IC50) came to 0.6 µM in [6], 1.6 µM in the series with MIA PaCa-2, 1.3 µM with MDA-MB-231 and 1 µM in the series on HeLa. For the same molecule, the results for the Stability (in the series on Serum [1]; in [3]) were 80% and “Stable”, respectively. Also, the half-life in [4] was 10 h. Moreover, the outcome in [7] and in [8] was Active.

For `CC(=O)Oc1ccccc1C(=O)Oc1ccc(Nc2nc(-c3ccc(Cl)cc3)cs2)cc1`, the 50% inhibitory concentration (IC50) in the series with NCI-H226 worked out at 6.7 µM; in the series on A549 it was 5.9 µM; with MEF, 9.4 µM; in series [2], 11.3 µM; in [5] it was 8.1 µM; in the series with NCI-H460 it was 9.1 µM. In addition, the IC50 turned out to be 5.7 µM in series [6], 8.7 µM in the series with MIA PaCa-2, 8.4 µM with MDA-MB-231 and 11.2 µM in the series with HeLa. The Stability in the series on Serum [9] is reported as 50%; in the series with Serum [10], 75%; in series [3], “Stable”; in the series with Serum [12] it was 15%. For the same molecule, in [11], the remaining at 72 h turned out to be 25%. Further, the result in [7] and in series [8] was Active.

In the case of `Oc1ccc(Nc2nc(-c3ccc(Cl)cc3)cs2)cc1`, the half-inhibitory concentration (IC50) in the series with NCI-H226 is 8.6 µM; in the series on A549 it was 7.8 µM; in the series on MEF it was 8.9 µM; in series [2], 14.5 µM; in series [5] it was 10.7 µM; with NCI-H460, 9.2 µM. The 50% inhibitory concentration (IC50) in series [6] came out at 8 µM; in the series with MIA PaCa-2, 7.7 µM; in the series with MDA-MB-231, 8.2 µM; in the series on HeLa, 9.1 µM.

In the case of `O=C(N/N=C/c1c(O)ccc2ccccc12)c1cc(-c2ccc3ccccc3c2)n[nH]1`, the IC50 was 5.7 µM in the series with NCI-H226; 3.8 µM in the series on A549; 5 µM in the series with MEF; 4.1 µM in series [2]; 1 µM in series [5]; 3.2 µM in the series with NCI-H460. In addition, the IC50 amounted to 2 µM in series [6], 4.8 µM with MIA PaCa-2, 4.4 µM in the series on MDA-MB-231 and 1 µM with HeLa. The half-life in series [4] is 7 h.

In general, IC50 refers to the concentration at which inhibition is half-maximal. For orientation: half-life means the time in which the quantity being followed falls by half.
